Experimental data as given in ChEMBL document CHEMBL3525966, “Compartmental and enzyme kinetic modeling to elucidate the biotransformation pathway of a centrally acting antitrypanosomal prodrug” (Drug Metab Dispos, 2013).

Key:
[1] = Drug metabolism in sandwich-cultured human hepatocytes assessed as (3Z,3'Z)-6,6'-(furan-2,5-diyl)bis(N'-hydroxynicotinimidamide) at 10 uM after 4 hrs of incubation by HPLC-MS/MS analysis; format: ADME, cell-based, Hepatocyte
In short: (§1)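 Sandwich-cultured hepatocytes were used on day 5 (human) or day 4 (rat) and rinsed with warm phenol-red-free DMEM. They were then exposed to 10 µM DB868 (0.1–0.2% DMSO) at 37°C. Medium and methanol/water cell lysates were collected at 0.5, 2, 4 and 24 h. Analytes were quantified by HPLC/MS/MS with deuterated internal standards; protein by Bradford. Replicates: 6 (human) or 4 (rat).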

[2] = target: T1, Cytochrome P450 1A2 (Rattus norvegicus, UniProt P04799); assay: Prodrug conversion assessed as rat recombinant CYP1A2-mediated (Z)-N'-hydroxy-6-(5-(5-((Z)-N'-methoxycarbamimidoyl)pyridin-2-yl)furan-2-yl) nicotinimidamide formation at 5 uM after 180 mins incubation by HPLC-UV chromatogram; format: ADME; conditions: recombinant enzyme, 15 min, in the assay text read “15 mins” for “180 mins”
T1 sequence (P04799 whole entry): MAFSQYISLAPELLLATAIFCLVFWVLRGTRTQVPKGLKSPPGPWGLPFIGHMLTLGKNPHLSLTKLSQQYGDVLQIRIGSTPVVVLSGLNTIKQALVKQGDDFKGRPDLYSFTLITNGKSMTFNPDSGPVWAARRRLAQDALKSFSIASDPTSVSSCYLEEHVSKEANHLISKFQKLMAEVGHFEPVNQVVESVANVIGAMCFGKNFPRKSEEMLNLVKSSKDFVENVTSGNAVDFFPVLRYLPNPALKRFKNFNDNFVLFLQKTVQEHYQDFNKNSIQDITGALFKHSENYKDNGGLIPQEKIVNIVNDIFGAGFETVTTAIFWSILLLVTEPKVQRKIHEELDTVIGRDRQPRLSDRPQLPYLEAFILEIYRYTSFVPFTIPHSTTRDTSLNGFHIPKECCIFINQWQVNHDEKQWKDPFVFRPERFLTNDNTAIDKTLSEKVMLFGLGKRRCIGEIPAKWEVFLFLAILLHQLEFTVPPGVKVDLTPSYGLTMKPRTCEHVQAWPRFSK
In short: (§2)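 Insect-cell-expressed human or rat P450 (with NADPH-P450 reductase, some also with cytochrome b5) at 0.1 pmol/µL in 100 mM potassium phosphate pH 7.4 with 10 mM MgCl2. DB868 (for M1) or M1 (for M2) was added at 5 µM (0.5% DMSO) and started with 2 mM NADPH. Stopped after 15 min with ice-cold acetonitrile, then HPLC-UV. Duplicate incubations.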

[3] = target: T1, Cytochrome P450 1A2; assay: Prodrug conversion assessed as rat recombinant CYP1A2-mediated (3Z,3'Z)-6,6'-(furan-2,5-diyl)bis(N'-hydroxynicotinimidamide) formation at 5 uM after 180 mins incubation by HPLC-UV chromatogram; format: ADME; conditions: recombinant enzyme, 15 min, in the assay text read “15 mins” for “180 mins”; in short: as §2
[4] = tested on: Liver microsome; assay: Drug metabolism in rat liver microsomes assessed as (Z)-N'-hydroxy-6-(5-(5-((Z)-N'-methoxycarbamimidoyl)pyridin-2-yl)furan-2-yl nicotinimidamide formation measured per mg of protein by HPLC-MS/MS analysis; format: ADME
In short: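 M1 formation kinetics: HLM or RLM (0.5 mg/mL) in phosphate pH 7.4 with MgCl2, DB868 0.1–100 µM, started with 2 mM NADPH. Run 5 min (HLM) or 10 min (RLM) under initial-rate conditions (<20% consumption) in triplicate. Quantified by HPLC/MS/MS with d6-DB868 internal standard. Fitted to a one-enzyme (HLM) or two-enzyme (RLM) Michaelis–Menten model; Clint = Vmax/Km.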

[5] = tested on: Hepatocyte; assay: Biotransformation in sandwich-cultured human hepatocytes assessed as depletion of compound at 10 uM after 4 hrs of incubation by HPLC-MS/MS analysis; format: ADME, cell-based; in short: as §1
[6] = target: T2, Cytochrome P450 1A2 (Homo sapiens, UniProt P05177); assay: Prodrug conversion assessed as human recombinant CYP1A2-mediated (3Z,3'Z)-6,6'-(furan-2,5-diyl)bis(N'-hydroxynicotinimidamide) formation at 5 uM after 180 mins incubation by HPLC-UV chromatogram; format: ADME; conditions: recombinant enzyme, 15 min, in the assay text read “15 mins” for “180 mins”; in short: as §2
T2 sequence (P05177 whole entry): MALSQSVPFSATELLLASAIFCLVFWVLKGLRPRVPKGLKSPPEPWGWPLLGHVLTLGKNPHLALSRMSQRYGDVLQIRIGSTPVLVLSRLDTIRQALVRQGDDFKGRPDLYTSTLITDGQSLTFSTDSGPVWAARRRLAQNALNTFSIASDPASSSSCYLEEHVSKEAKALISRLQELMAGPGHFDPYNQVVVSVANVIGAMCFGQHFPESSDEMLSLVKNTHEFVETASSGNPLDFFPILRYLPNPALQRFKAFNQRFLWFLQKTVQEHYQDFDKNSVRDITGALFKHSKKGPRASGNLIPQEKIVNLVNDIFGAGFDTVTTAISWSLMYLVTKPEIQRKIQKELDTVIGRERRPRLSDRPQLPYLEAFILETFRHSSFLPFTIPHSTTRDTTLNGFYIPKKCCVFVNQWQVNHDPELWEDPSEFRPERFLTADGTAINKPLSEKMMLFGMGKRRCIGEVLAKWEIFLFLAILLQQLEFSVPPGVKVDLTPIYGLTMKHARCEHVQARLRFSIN

- Drug metabolism [1]: metabolite_detected
- Drug metabolism [2]: metabolite_detected
- Drug metabolism [3]: metabolite_detected
- Vmax [4]: 12 pmol/min
- Drug metabolism [5]: metabolite_detected
- Drug metabolism [6]: metabolite_detected
SMILES: CO/N=C(\N)c1ccc(-c2ccc(-c3ccc(/C(N)=N/OC)cn3)o2)nc1.Cl
